Experimental data taken from ChEMBL document CHEMBL3603773, “Synthesis of novel triazoles and a tetrazole of escitalopram as cholinesterase inhibitors” (Bioorg Med Chem, 2015).

Assays:
[1] = target: T1, Acetylcholinesterase (Homo sapiens, UniProt P22303); experiment: Inhibition of AChE (unknown origin) using acetylthiocholine iodide as substrate at 0.5 mM preincubated for 30 mins before substrate addition measured after 30 mins by Ellman method relative to control
[2] = target: T2, Cholinesterase (Homo sapiens, UniProt P06276); experiment: Inhibition of BChE (unknown origin) using butyrylthiocholine chloride as substrate at 0.5 mM preincubated for 30 mins before substrate addition measured after 30 mins by Ellman method relative to control
[3] = target: T2, Cholinesterase; experiment: Inhibition of BChE (unknown origin) using butyrylthiocholine chloride as substrate […] measured after 30 mins by Ellman method
[4] = target: T1, Acetylcholinesterase; experiment: Inhibition of AChE (unknown origin) using acetylthiocholine iodide as substrate […] measured after 30 mins by Ellman method
[5] = target: Cholinesterases; ACHE & BCHE (Homo sapiens) (UniProt P06276+P22303); experiment: Selectivity ratio of IC50 for AChE (unknown origin) to IC50 for BChE (unknown origin)
Procedure, shortened: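 Ratio of IC50 for AChE to IC50 for BChE, both measured by Ellman assay. Each IC50 is the mean of three independent experiments.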

[6] = target: T1, Acetylcholinesterase; experiment: Inhibition of AChE (unknown origin) using acetylthiocholine iodide as substrate at 0.25 mM preincubated for 30 mins before substrate addition measured after 30 mins by Ellman method relative to control
[7] = target: T2, Cholinesterase; experiment: Inhibition of BChE (unknown origin) using butyrylthiocholine chloride as substrate at 0.25 mM preincubated for 30 mins before substrate addition measured after 30 mins by Ellman method relative to control

T1 sequence (P22303 whole entry): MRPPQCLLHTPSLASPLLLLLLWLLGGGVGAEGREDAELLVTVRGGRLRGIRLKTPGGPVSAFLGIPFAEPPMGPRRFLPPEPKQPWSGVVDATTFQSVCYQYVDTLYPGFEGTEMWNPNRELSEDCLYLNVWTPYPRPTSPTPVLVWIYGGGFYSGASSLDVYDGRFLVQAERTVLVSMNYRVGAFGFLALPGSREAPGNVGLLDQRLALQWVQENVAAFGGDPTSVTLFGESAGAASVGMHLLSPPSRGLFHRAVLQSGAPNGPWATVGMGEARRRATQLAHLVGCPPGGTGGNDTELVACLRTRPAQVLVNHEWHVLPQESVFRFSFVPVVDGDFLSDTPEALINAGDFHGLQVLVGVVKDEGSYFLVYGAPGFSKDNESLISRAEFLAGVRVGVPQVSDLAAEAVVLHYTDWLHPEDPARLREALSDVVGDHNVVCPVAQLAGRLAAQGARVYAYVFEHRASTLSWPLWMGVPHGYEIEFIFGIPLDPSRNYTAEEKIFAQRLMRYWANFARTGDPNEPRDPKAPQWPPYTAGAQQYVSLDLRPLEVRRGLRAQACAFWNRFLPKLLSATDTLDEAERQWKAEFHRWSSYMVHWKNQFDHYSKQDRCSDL
T2 sequence (P06276 whole entry): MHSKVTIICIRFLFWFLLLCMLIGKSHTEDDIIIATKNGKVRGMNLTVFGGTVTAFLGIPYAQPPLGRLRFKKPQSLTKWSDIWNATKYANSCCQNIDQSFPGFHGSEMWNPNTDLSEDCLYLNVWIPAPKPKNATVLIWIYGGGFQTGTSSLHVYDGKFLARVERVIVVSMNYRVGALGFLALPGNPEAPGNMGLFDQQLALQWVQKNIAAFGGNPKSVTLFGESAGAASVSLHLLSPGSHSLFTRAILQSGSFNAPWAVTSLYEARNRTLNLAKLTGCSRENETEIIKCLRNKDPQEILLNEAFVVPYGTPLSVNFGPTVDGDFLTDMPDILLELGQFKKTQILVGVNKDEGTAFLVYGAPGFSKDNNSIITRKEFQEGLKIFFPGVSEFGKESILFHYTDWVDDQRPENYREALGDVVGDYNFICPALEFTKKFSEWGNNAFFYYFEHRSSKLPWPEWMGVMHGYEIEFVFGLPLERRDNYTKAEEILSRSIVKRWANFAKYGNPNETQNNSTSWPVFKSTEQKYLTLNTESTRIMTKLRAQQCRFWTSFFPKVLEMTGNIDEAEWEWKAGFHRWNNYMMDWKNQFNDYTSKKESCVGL
Chain of Cholinesterases; ACHE & BCHE (Homo sapiens) (P06276 whole entry, looked up): as the sequence (P06276 whole entry) above
Chain of Cholinesterases; ACHE & BCHE (Homo sapiens) (P22303 whole entry, looked up): as the sequence (P22303 whole entry) above

| SMILES | inhibition [1] | inhibition [2] | IC50 [3] | IC50 [4] | Ratio IC50 [5] | inhibition [6] | inhibition [7] |
| --- | --- | --- | --- | --- | --- | --- | --- |
| CN(C)CCC[C@@]1(c2ccc(F)cc2)OCc2cc(-c3nnc(-c4ccccc4Cl)[nH]3)ccc21 | 19.5% | 79.6% | 81.4 µM |  |  |  |  |
| CN(C)CCC[C@@]1(c2ccc(F)cc2)OCc2cc(-c3nnc(-c4ccc(O)cc4)[nH]3)ccc21 | 59.2% | 78.7% | 140 µM | 388 µM | 2.76 |  |  |
| CN(C)CCC[C@@]1(c2ccc(F)cc2)OCc2cc(-c3nnc(-c4ccc(I)cc4)[nH]3)ccc21 | 30.5% | 85.6% | 161 µM | > 500 µM | > 3.11 |  |  |
| CN(C)CCC[C@@]1(c2ccc(F)cc2)OCc2cc(-c3nnc(-c4cccc([N+](=O)[O-])c4)[nH]3)ccc21 | 81.7% | 79.2% | 105 µM | 138 µM | 1.32 |  |  |
| COc1ccc(-c2nnc(-c3ccc4c(c3)CO[C@@]4(CCCN(C)C)c3ccc(F)cc3)[nH]2)cc1 | 10.3% | 81.2% | 168 µM |  |  |  |  |
| CN(C)CCC[C@@]1(c2ccc(F)cc2)OCc2cc(-c3nnc(-c4ccc(N)cc4)[nH]3)ccc21 | 15.3% | 72.1% | 119 µM |  |  |  |  |
| CN(C)CCC[C@@]1(c2ccc(F)cc2)OCc2cc(-c3nnc(-c4ccccc4Br)[nH]3)ccc21 | 19.4% | 75% | 141 µM |  |  |  |  |
| CN(C)CCC[C@@]1(c2ccc(F)cc2)OCc2cc(-c3nnc(-c4ccccc4O)[nH]3)ccc21 | 16.3% | 80.7% | 102 µM |  |  |  |  |
| CN(C)CCC[C@@]1(c2ccc(F)cc2)OCc2cc(-c3nnc(-c4cccc(I)c4)[nH]3)ccc21 | 25.1% | 75.5% | 188 µM | > 500 µM | > 2.67 |  |  |
| CN(C)CCC[C@@]1(c2ccc(F)cc2)OCc2cc(-c3nnc(-c4ccccc4N)[nH]3)ccc21 | 70.2% | 71.7% | 111 µM | 360 µM | 3.25 |  |  |
| CN(C)CCC[C@@]1(c2ccc(F)cc2)OCc2cc(-c3nnc(-c4ccccc4)[nH]3)ccc21 | 30.4% | 81.8% | 129 µM | > 500 µM | > 3.88 |  |  |
| Cc1ccccc1-c1nnc(-c2ccc3c(c2)CO[C@@]3(CCCN(C)C)c2ccc(F)cc2)[nH]1 | 88.6% | 85% | 99.7 µM | 9.52 µM | 0.095 |  |  |
| Cc1cccc(-c2nnc(-c3ccc4c(c3)CO[C@@]4(CCCN(C)C)c3ccc(F)cc3)[nH]2)c1 | 88.1% | 71.5% | 89.2 µM | 133 µM | 1.49 |  |  |
| CN(C)CCC[C@@]1(c2ccc(F)cc2)OCc2cc(-c3nnc(-c4ccc([N+](=O)[O-])cc4)[nH]3)ccc21 | 16.2% | 69.7% | 106 µM |  |  |  |  |
| COc1cccc(-c2nnc(-c3ccc4c(c3)CO[C@@]4(CCCN(C)C)c3ccc(F)cc3)[nH]2)c1 | 89.7% | 91% | 103 µM | 124 µM | 1.2 |  |  |
| CN(C)CCC[C@@]1(c2ccc(F)cc2)OCc2cc(-c3nnc(-c4ccc(F)cc4)[nH]3)ccc21 | 71.5% | 92.5% | 5.31 µM | 261 µM | 49.1 |  |  |
| CN(C)CCC[C@@]1(c2ccc(F)cc2)OCc2cc(-c3nnc(-c4ccccc4F)[nH]3)ccc21 |  |  | 4.52 µM | 188 µM | 41.5 | 62.1% | 93.6% |
| CN(C)CCC[C@@]1(c2ccc(F)cc2)OCc2cc(-c3nnc(-c4ccccc4[N+](=O)[O-])[nH]3)ccc21 | 5.09% | 62.9% | 297 µM |  |  |  |  |
| CN(C)CCC[C@@]1(c2ccc(F)cc2)OCc2cc(-c3nnc(-c4cccc(N)c4)[nH]3)ccc21 | 29.9% | 73.5% | 188 µM | > 500 µM | > 2.67 |  |  |
| CN(C)CCC[C@@]1(c2ccc(F)cc2)OCc2cc(-c3nnc(-c4cccc(O)c4)[nH]3)ccc21 |  |  | 119 µM | < 500 µM | < 4.22 | 39.3% | 61.7% |
| CN(C)CCC[C@@]1(c2ccc(F)cc2)OCc2cc(-c3nnc(-c4ccc(Cl)cc4)[nH]3)ccc21 | 91.6% | 73.7% | 151 µM | 6.71 µM | 0.044 |  |  |
| CN(C)CCC[C@@]1(c2ccc(F)cc2)OCc2cc(-c3nnc(-c4cccc(Cl)c4)[nH]3)ccc21 | 57.4% | 79.9% | 26.5 µM | 413 µM | 15.7 |  |  |
| CN(C)CCC[C@@]1(c2ccc(F)cc2)OCc2cc(-c3nnc(-c4cccc(Br)c4)[nH]3)ccc21 | 37.9% | 85.5% | 78 µM | < 500 µM | < 6.41 |  |  |
| COc1cc(-c2nnc(-c3ccc4c(c3)CO[C@@]4(CCCN(C)C)c3ccc(F)cc3)[nH]2)ccc1O | 34.8% | 88.6% | 24.1 µM | < 500 µM | < 20.8 |  |  |
| COc1ccccc1-c1nnc(-c2ccc3c(c2)CO[C@@]3(CCCN(C)C)c2ccc(F)cc2)[nH]1 | 80.4% | -2.13% |  | 161 µM |  |  |  |
| Cc1ccc(-c2nnc(-c3ccc4c(c3)CO[C@@]4(CCCN(C)C)c3ccc(F)cc3)[nH]2)cc1 | 16% | 91% | 152 µM |  |  |  |  |
| CN(C)CCC[C@@]1(c2ccc(F)cc2)OCc2cc(-c3nnc(-c4cccc(F)c4)[nH]3)ccc21 | 32.2% | 82.9% | 44.8 µM | < 500 µM | < 11.2 |  |  |
| CN(C)CCC[C@@]1(c2ccc(F)cc2)OCc2cc(-c3nnc(-c4ccccc4I)[nH]3)ccc21 | 72.3% | 84.5% | 25.9 µM | 310 µM | 12 |  |  |
| CN(C)CCC[C@@]1(c2ccc(F)cc2)OCc2cc(-c3nnc(-c4ccc(Br)cc4)[nH]3)ccc21 | 15.6% | 50.6% | 492 µM |  |  |  |  |
